Compound activity as filed in PubChem BioAssay.
CaV13 FRET inh: Disruptors of the CACNA1D IQ motif to Ca2+-dependent inactivation inhibitor domain association, primary screening, Förster resonance energy transfer in intact living … | HEK cells, CFP/YFP FRET ICDI-IQ, plate reader, 10 min; percent FRET-ratio fall versus neutral wells | inhibition, % at 12.3 µM | 340,000 compounds, 0.098% hits | AID 743397;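 active = mean replicate inhibition of at least 30% and at least 1% of replicates passing that level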;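 also: 0% = median of the neutral control wells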
GSIS activator: primary screen for activators of insulin secretion dependent on glucose, INS-1E cells, GLuc reporter luminescence. 370,000 compounds, 0.61% hits. INS-1E GLuc reporter insulin secretion, 2-3 h. AID 743287. activation, % at 16.6 µM;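 active = lowest replicate activation of at least 40%, so every replicate reaches that level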;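 also: 0% = median of neutral control wells and 100% = median of IBMX positive control wells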
XiGFP reactiv: X-chromosome reactivation activator; activation, % at 7.58 µM; 360,000 compounds, 0.055% hits; XiGFP mouse fibroblasts, % GFP-positive cells imaging, 3 d; cells co-treated with 5-aza-dC sensitizer; scaled so ellipticine positive control = 100%;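 active = mean normalized replicate activation at least 10% and every replicate at or above 10%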;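 also: 0% = median of on-plate neutral control wells and 100% = ellipticine 6 µM median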
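material = 68-5-11 XiGFP fibroblast line | medium = DMEM plus 5-aza-dC sensitizer | schedule = 3 days compound exposure | benchmarks = positive control ellipticine, 6 µM final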
GAA850 FXN act: increases GAA850 frataxin promoter reporter activity; HEK293 lucGAA850 FXN promoter luciferase reporter, 24 h; percent of 10 µM SAHA response; activation, % at 6 µM; 360,000 compounds, 0.56% hits; AID 540364;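 active = activation above the average of all compounds screened plus 3 SD, cutoff fixed separately per campaign, cut at about 7.5% in these data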;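 also: 0% = DMSO wells and 100% = 10 µM SAHA wells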
The depositor's hits bear a star; ? = inconclusive; . = no result shown; + = active, no number; ! = not active in a repeat. Rows were chosen to be rich in hits. Some 1% of all compounds tested hit in one or more screens of this group.

SMILES | CaV13 FRET inh | GSIS activator | XiGFP reactiv | GAA850 FXN act
COc1ccc(C#Cc2ccc([C@@H]3[C@H](CO)N4CCCCN(Cc5ccccc5F)C[C@@H]34)cc2)cc1 | . | 50.0* | 0.0 | .
COc1cccc(NC(=O)N[C@@H]2C=C[C@@H](CC(=O)N3CCCCC3)O[C@H]2CO)c1 | . | 14.5 | 0.0 | .
COc1ccc2c3c([nH]c2c1)[C@H](CO)N(C(=O)c1ccncc1)CC31CCN(C(=O)CC2CC2)CC1 | . | 8.3 | 0.2 | .
COC(=O)c1sc(NC(=O)COc2cccnc2[N+](=O)[O-])c(C(=O)OC)c1C | -6.9 | 40.0* | -0.1 | -1.2
Cn1c2ccccc2c(=O)c2ccc(F)cc21 | 186.0* | 5.9 | 0.0 | 5.1
CNC(=O)C[C@@H]1CC[C@@H]2[C@H](COC[C@H](O)CN2C(=O)Nc2cccc(OC)c2)O1 | . | -1.7 | 0.0 | .
COc1cccc(-c2cn(CC[C@H]3CC[C@H](NC(C)=O)[C@@H](CO)O3)nn2)c1 | . | 12.9 | 0.2 | .
COc1cccc(-c2ccc3c(c2)[C@H]2[C@H](CCN2Cc2ccccc2OC)[C@H](CO)N3)c1 | . | 6.1 | 0.2 | .
N#CC(c1ccccc1O)N1N=C(c2ccccc2)CC1c1ccccc1 (configuration not stated) | -3.2 | 0.7 | 0.5 | 8.2*
COc1cc(/C=C/C(=O)OCC(=O)NC(=O)C2COc3ccccc3O2)ccc1OC(F)F (configuration not stated) | -10.1 | 45.0* | 0.1 | -1.7
Cc1c(C(=O)N2CCN(C)CC2)oc2c1C(=O)CC(C)(C)C2 | -7.1 | 26.4 | . | 0.3
CCOC(=O)C1CCCN(CCCc2ccccc2)C1 (configuration not stated) | 37.6*! | 1.2 | 0.2 | -1.3
COc1cc(CNCCO)cc(Cl)c1OCc1ccc(Cl)cc1Cl | -4.8 | 42.5* | 0.0 | -0.2
COc1ccc(CCN(C)C(=O)c2oc3ccccc3c2C)cc1OC | -13.9 | 105.3* | 0.0 | 4.3
Cn1c(N)c(C(=O)Nc2ccccc2F)sc1=S | -3.5 | -5.2 | 0.1 | 1.5
C=C(C)C1Cc2c(C)nn(-c3cccc4cccnc34)c2C1 (configuration not stated) | -5.1 | 50.8* | 0.0 | -1.0
CC1CC(C)CN(CCCNC(=O)CCC(=O)N2CC(C)Oc3ccccc32)C1 (configuration not stated) | 38.4* | -0.7 | -0.3 | 0.7
CCOc1ccccc1N=Cc1c(O)c2ccccc2oc1=O | 12.4 | -10.8 | 0.0 | -2.2
Cc1cccc(C)c1NC(=O)C1c2ccccc2Oc2ccccc21 | -4.5 | 51.0* | 0.0 | -0.2
CC(C)Cn1c(=O)n(C)c(=O)c2[nH]cnc21 | -4.9 | 73.5* | 0.4 | 2.7
COc1ccc2c3c(n(C)c2c1)[C@H](CO)N(C(=O)NC(C)C)CC31CCN(Cc2nccs2)CC1 | . | 3.3 | 0.0 | .
CCCCCCCCCCCCCCCC[n+]1ccc(/C=N/O)cc1 | . | 47.1* | ? | -6.9
CCNc1nc(NC(N)=S)nc(NC(C)(C)C)n1 | -4.8 | 69.6* | 0.0 | 5.3
[O-]/[N+](=C/c1ccccc1)c1ccccc1 | 45.5* | . | 0.0 | 0.8
C=CCOc1cccc(C(=O)N2CCC(CCC(=O)NC3CC3)CC2)c1 | -2.2 | 54.3* | 0.2 | -0.4
SMILES | CaV13 FRET inh | GSIS activator | XiGFP reactiv | GAA850 FXN act
Clc1nc2c(-c3ccccc3)nnn2c2ccccc12 | -15.9 | 4.4 | . | 5.7
CCOc1ccccc1NC(=O)Cn1nc(-c2ccco2)ccc1=O | -3.3 | 9.7 | 0.2 | 1.5
[O-]/[N+](=C\c1ccc(F)cc1)c1ccccc1 | -4.1 | 58.1* | . | 1.1
Cc1noc(C)c1NC(=O)Nc1ccc2c(c1)CC(=O)N([C@@H](C)CO)C[C@@H](C)[C@@H](CN(C)C(=O)Nc1c(C)noc1C)O2 | . | 8.4 | 0.4 | .
C[C@H](CO)N1C[C@H](C)[C@@H](CN(C)Cc2ccc(Oc3ccccc3)cc2)Oc2ccc(NS(=O)(=O)c3ccc(Cl)cc3)cc2CC1=O | . | -6.4 | -0.5 | .
CS(=O)(=O)N(CC(=O)O)c1ccc(C23CC4CC(CC(C4)C2)C3)cc1 | -1.6 | . | 0.1 | 3.2
Cc1noc(C)c1S(=O)(=O)N(C)C[C@H]1OCCCC[C@@H](C)Oc2ccc(NC(=O)C3CCCCC3)cc2C(=O)N([C@@H](C)CO)C[C@H]1C | . | -18.9 | -0.9 | .
NC1=NC[C@H](CC2CCCCC2)N1CCc1cc(C(F)(F)F)cc(C(F)(F)F)c1 | -5.1 | + | 0.0 | -2.4
Cc1noc(C)c1S(=O)(=O)Nc1ccc2c(c1)C(=O)N([C@@H](C)CO)C[C@@H](C)[C@H](CN(C)Cc1ccncc1)OCCCC[C@H](C)O2 | . | -4.8 | 0.0 | .
COc1ccc(-c2cnc3c(c2)C(=O)N([C@H](C)CO)C[C@@H](C)[C@@H](CN(C)C(=O)C2CCCCC2)O3)cc1 | . | -8.7 | -0.1 | .
CC1Cc2ccccc2N1C(=S)NC(=O)c1cccc(Br)c1 (configuration not stated) | -3.8 | 51.2* | 0.3 | 0.6
Cc1ccc(NC(=O)Nc2nnc(CSCCOc3ccc(Cl)cc3)s2)cc1 | -3.3 | . | 0.1 | -1.2
CCOc1cc(N2CCOCC2)c(OCC)cc1NC(=O)COC(=O)c1cc2ccccc2cc1O | -14.5 | 141.5* | -0.1 | 0.0
COc1ccc(NC(=O)CSc2nc(N)c3cc4c(nc3n2)CCCC4)cc1 | -3.9 | 6.3 | 0.0 | 5.6
CCOC(=O)c1[nH]c2ccc(OC)cc2c1NC(=O)/C=C/c1ccc2c(c1)OCO2 | -9.0 | 65.6* | 0.3 | 2.4
O=C(/C=C/c1cccc(Cl)c1)c1ccc([N+](=O)[O-])o1 | -5.0 | -25.1 | 3.7 | -13.1
COc1ccc(C#Cc2ccc3c(c2)O[C@@H](CN(C)C(C)=O)[C@H](C)CN([C@@H](C)CO)S3(=O)=O)cc1 | . | 0.2 | -1.0 | .
CCCCCCCCCCCCCCCC[n+]1ccccc1 | -4.9 | 497.2* | 0.1 | -7.7
COc1ccc(/C=C/C(=O)O)cc1S(=O)(=O)NCc1ccccc1 | -4.7 | 3.8 | 0.5 | 2.4
c1ccc2c(C[C@@H]3CNCCN3CCCCC3CCCCC3)cccc2c1 | -4.0 | . | 0.2 | 1.2
CC(C)C(=O)Nc1ccc2c(c1)C(=O)N(C)[C@@H]1CC[C@@H](CC(=O)NCC3CC3)O[C@@H]1CO2 | . | -2.6 | 0.3 | .
C[C@@H]1CN([C@@H](C)CO)C(=O)Cc2cc(NC(=O)c3ccncc3)ccc2O[C@@H]1CN(C)Cc1ccc(C(=O)O)cc1 | . | 37.1 | -1.2 | .
CCCc1cc2c(OC)ccc(O)c2c(=O)n1C | -3.7 | 53.3* | -0.2 | .
O=C(Cc1cccnc1)N1CC2(C1)[C@@H](c1ccccc1)[C@@H](CO)N2C(=O)C1CCCCC1 | . | -9.3 | 0.0 | .
CCCC#Cc1cnc2c(c1)C(=O)N([C@@H](C)CO)C[C@H](C)[C@@H](CN(C)C(=O)c1ccc(F)cc1)O2 | . | 1.5 | 0.0 | .
Cc1cccc(CCNC(=O)Cc2ccc(NC3=NC4CS(=O)(=O)CC4S3)cc2)c1 (configuration not stated) | -5.8 | -5.9 | -0.1 | -1.0
